Assay [1] concerns the target T1, Kappa-type opioid receptor (Cavia porcellus, UniProt P41144). The experiment in a line: Binding affinity against Opioid receptor kappa 1 from guinea pig brain, using [3H](-)-bremazocine as radioligand; NI=no inhibition. The procedure, abridged: (§1)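 Guinea pig brain crude P2 membranes (500 μg protein) with 2 nM [3H](-)-bremazocine, plus 100 nM DAMGO and 100 nM DSTLE to block μ/δ sites. Incubated in 0.5 mL 10 mM Tris-HCl pH 7.4, 90 min, 25 °C. Nonspecific binding with 10 μM levallorphan. Filtration. Screened at 100–10 000 nM. No inhibition = <30% at 10 000 nM.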

In assay [2] the target is T2, D(2) dopamine receptor (Rattus norvegicus, UniProt P61169). The experiment in a line: Binding affinity against dopamine receptor D2 from rat brain, using [3H](-)-sulpiride as radioligand. The procedure, abridged:
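Rat brain crude P2 membranes (500 μg protein) incubated with 5 nM [3H](-)-sulpiride in 50 mM Tris-HCl pH 7.7 + 120 mM NaCl, 60 min, 25 °C; nonspecific with 1 μM haloperidol; filtration.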

In assay [3] the target is Muscarinic acetylcholine receptor. The assay is described as follows: Binding affinity against muscarinic cholinergic receptor from rat brain, using [3H]-QNB as radioligand. The procedure, abridged:
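Rat brain P2 membranes (~500 μg protein) with 0.3 nM [3H]QNB in 0.5 mL Krebs-Henseleit/HEPES pH 7.4, 60–90 min, 37 °C. Nonspecific binding with 10 μM QNB. Stopped with ice-cold PBS, then filtration. […] IC50 converted to Ki by Cheng-Prusoff.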

The target of assay [4] is T1, Kappa-type opioid receptor. The assay is described as follows: Binding affinity against opioid receptor kappa from guinea pig brain, using [3H](-)-bremazocine as radioligand; NI=no inhibition. The procedure, abridged: as §1
For assay [5], the target named is T2, D(2) dopamine receptor. The assay is described as follows: Binding affinity against Dopamine receptor D2 from rat brain, using [3H](-)-sulpiride as radioligand. The procedure, abridged:
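Rat brain (minus cerebella) crude P2 membranes, 500 μg protein, incubated with 5 nM [3H](-)-sulpiride in 0.5 mL 50 mM Tris-HCl pH 7.7 + 120 mM NaCl, 60 min, 25 °C. Nonspecific binding with 1 μM haloperidol. Filtration, scintillation counting. […] IC50 by curve fitting, Cheng-Prusoff Ki.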

The target of assay [6] is T1, Kappa-type opioid receptor. The experiment in a line: Binding affinity against Opioid receptor kappa 1 from guinea pig brain, using [3H](-)-bremazocine as radioligand. The procedure, abridged:
as §1

Assay [7] deals with T1, Kappa-type opioid receptor. The assay is described as follows: Binding affinity against opioid receptor kappa from guinea pig brain, using [3H](-)-bremazocine as radioligand. The procedure, abridged: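 Guinea pig brain P2 membranes (500 μg protein) with 2 nM [3H](-)-bremazocine plus 100 nM DAMGO and 100 nM DSTLE blocking μ/δ, 10 mM Tris-HCl pH 7.4, 90 min, 25 °C; nonspecific with 10 μM levallorphan; filtration.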

T2 sequence (P61169 whole entry): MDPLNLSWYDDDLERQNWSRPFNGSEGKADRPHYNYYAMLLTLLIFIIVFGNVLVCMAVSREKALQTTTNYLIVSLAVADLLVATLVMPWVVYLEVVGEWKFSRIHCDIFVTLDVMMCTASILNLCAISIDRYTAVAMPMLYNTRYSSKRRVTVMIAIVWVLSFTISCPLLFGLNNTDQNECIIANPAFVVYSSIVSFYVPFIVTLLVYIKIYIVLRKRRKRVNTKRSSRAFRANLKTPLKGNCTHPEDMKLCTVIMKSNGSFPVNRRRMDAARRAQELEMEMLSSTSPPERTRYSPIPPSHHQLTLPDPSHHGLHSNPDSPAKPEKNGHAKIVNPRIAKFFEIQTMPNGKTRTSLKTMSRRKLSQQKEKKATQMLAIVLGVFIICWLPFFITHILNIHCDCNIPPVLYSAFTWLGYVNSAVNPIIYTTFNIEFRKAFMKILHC
T1 sequence (P41144 whole entry): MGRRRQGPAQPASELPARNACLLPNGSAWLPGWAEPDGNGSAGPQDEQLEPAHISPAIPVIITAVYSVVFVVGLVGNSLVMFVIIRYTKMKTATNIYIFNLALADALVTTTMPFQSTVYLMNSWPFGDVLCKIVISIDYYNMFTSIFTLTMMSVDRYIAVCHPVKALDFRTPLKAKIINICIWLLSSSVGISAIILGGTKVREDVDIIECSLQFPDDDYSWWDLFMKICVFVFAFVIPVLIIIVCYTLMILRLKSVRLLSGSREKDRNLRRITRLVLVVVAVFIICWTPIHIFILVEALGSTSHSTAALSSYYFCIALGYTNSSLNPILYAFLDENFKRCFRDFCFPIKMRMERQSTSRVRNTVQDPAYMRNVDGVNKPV

Regarding `CN(CCc1ccc(Cl)c(Cl)c1)CCN1CCCC1`, in assay [1], the Ki (as a rule, a measure of affinity in units of concentration, obtained from inhibition or displacement) is given as “Not Active”.

Regarding `FCCCN1CCN(CCc2ccc(Cl)c(Cl)c2)CC1`, the results for the Ki in assay [2], in assay [3] and in assay [4] were 12 µM, 682.5 µM and “Not Active”, respectively.

Take `CCCN1CCN(CCc2ccc(Cl)c(Cl)c2)CC1`: the inhibition constant (Ki) entry in assay [1] is “Not Active”; in assay [5] it was 2.9 µM.

`FCCCN(CCc1ccc(Cl)c(Cl)c1)CCN1CCCC1`: the results for the Ki in assay [3], in assay [6] and in assay [5] were 32.03 µM, 10.5 µM and 3.11 µM, respectively.

On to `CN(CCc1cc(Cl)c(Cl)cc1I)CCN1CCCC1`, for which the Ki stood at 7 µM in assay [3], 18.5 µM in assay [6] and 1.31 µM in assay [5].

On to `CCCCCN1CC[C@@]2(C)c3cc(O)ccc3CC1[C@H]2C` (single isomer, unassigned; (+)), for which the Ki in assay [2] amounted to 2.53 µM; in assay [3], 56.85 µM; in assay [7], 1.99 µM.
